Among the data in ChEMBL document CHEMBL3525967, “In vitro glucuronidation of the antibacterial triclocarban and its oxidative metabolites” (Drug Metab Dispos, 2012) are Km, Vmax and Drug metabolism values, retold here.

Series [1] is described as follows: Drug metabolism in cynomolgus monkey liver microsomes after 30 mins by LC-ESI-MS analysis. Type of series: ADME, Macaca fascicularis. The gist of the method:
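2'-OH-TCC at 0.2, 0.5, 1, 2, 3, 5, 10 and 50 µM incubated with liver microsomes (alamethicin, MgCl2, saccharolactone, UDPGA; 37 °C), sampled at 5, 10, 15 and 30 min. Samples ≥5 µM diluted 1:9 in ACN; LC-ESI-MS. KM and vmax fitted from rate vs concentration; intrinsic clearance derived from these; mean and SD of three.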
(Microsomes from liver hold many membrane-bound enzymes, among them those of drug oxidation.)

For series [2], the target named is T1, UDP-glucuronosyltransferase 1A9 (Homo sapiens, UniProt O60656).
T1 sequence (O60656 whole entry): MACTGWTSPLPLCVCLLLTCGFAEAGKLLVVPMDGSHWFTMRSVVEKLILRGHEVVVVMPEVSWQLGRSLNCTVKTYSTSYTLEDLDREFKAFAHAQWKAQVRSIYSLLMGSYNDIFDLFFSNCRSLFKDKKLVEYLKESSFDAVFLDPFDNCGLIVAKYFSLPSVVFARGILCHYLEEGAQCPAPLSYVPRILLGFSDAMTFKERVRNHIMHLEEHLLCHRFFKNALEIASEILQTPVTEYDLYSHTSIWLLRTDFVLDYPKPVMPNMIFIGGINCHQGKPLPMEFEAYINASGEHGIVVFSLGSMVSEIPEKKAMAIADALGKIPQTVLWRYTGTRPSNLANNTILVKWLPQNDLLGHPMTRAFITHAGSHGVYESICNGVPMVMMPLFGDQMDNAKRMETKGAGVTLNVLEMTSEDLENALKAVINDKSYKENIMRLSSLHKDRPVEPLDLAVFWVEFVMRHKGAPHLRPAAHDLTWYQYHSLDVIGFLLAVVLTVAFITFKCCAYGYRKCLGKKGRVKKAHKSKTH
Put plainly: Drug metabolism assessed as human UGT1A9-mediated N'-glucuronide-triclocarban formation expressed in baculovirus infected insect sf9 cells incubated for 5 mins prior to UDPGA addition measured after 30 mins by LC-ESI-MS analysis. The format is ADME. The conditions noted are these: sf9, 0.5 h. The gist of the method: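 TCC was incubated at 10 µM (2% DMSO) in 100 mM phosphate pH 7.4 with alamethicin-treated microsomes or Supersomes, 10 mM MgCl2 and 10 mM saccharolactone. After 5 min pre-incubation at 37 °C, UDPGA was added to start the reaction. Protein was raised up to 2 mg/mL. Samples were quenched in ACN with 1 µM DCC internal standard, centrifuged, and N-glucuronides detected by LC-ESI-MS/MS in SRM mode.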

For series [3], the target named is T2, UDP-glucuronosyltransferase 2B15 (Homo sapiens, UniProt P54855).
T2 sequence (P54855 whole entry): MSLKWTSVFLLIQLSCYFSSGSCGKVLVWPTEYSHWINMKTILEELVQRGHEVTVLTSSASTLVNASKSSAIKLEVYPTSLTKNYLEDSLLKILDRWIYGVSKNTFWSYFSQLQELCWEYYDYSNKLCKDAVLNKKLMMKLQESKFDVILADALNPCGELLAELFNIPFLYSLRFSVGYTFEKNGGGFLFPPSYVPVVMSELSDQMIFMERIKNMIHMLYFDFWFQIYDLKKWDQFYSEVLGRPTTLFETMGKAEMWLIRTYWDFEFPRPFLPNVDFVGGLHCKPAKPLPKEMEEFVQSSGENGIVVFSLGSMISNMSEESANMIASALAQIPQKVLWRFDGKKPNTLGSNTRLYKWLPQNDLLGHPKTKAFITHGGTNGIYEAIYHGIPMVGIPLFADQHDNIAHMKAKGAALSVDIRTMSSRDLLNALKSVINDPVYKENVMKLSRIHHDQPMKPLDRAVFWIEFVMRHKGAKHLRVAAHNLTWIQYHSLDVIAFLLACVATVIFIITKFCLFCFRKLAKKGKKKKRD
Put plainly: Drug metabolism assessed as human UGT2B15-mediated N'-glucuronide-triclocarban formation expressed in baculovirus infected insect sf9 cells incubated for 5 mins prior to UDPGA addition measured after 5 to 30 mins by LC-UV analysis. The format is ADME. The method in brief:
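Microsomes or UGT Supersomes (5 µg protein) were held 15 min on ice with alamethicin in 100 mM potassium phosphate pH 7.4. TCC was added at 10 µM (2% DMSO) with 10 mM MgCl2 and 10 mM saccharolactone, pre-warmed 5 min at 37 °C, then started with UDPGA. Samples at 5, 10, 15 and 30 min were quenched in ACN. Product was read by LC-UV at 265 nm; rate came from regression over time, three incubations.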

As usually defined, the Km is the concentration of substrate that gives half-maximal velocity. For orientation: Vmax means the rate approached at saturating substrate. Consider `O=C(Nc1ccc(Cl)c(Cl)c1)Nc1ccc(Cl)cc1O`, for which, in series [1] (liver microsomes), the Km at 0.5 h was 1.4 µM. In addition, in series [1] (microsomes, 0.5 h), the maximal velocity (Vmax) is reported as 26.7 nmol/min/mg.
As to `O=C(Nc1ccc(Cl)cc1)Nc1ccc(Cl)c(Cl)c1` [TRICLOCARBAN], the Drug metabolism result was “metabolite_detected” in series [2] and “metabolite_not_detected” in series [3].
